This is an account of results in ChEMBL document CHEMBL4680091, “Discovery of Novel Spiro[3H-indole-3,2'-pyrrolidin]-2(1H)-one Compounds as Chemically Stable and Orally Active Inhibitors of the MDM2-p53 Interaction” (J Med Chem, 2016).

Series [1] is described as follows: Cmax in NMRI mouse at 50 mg/kg, po. It is filed as ADME, organism-based. Details: route oral, dose 50 mg/kg. The note with it: in vivo. The method in brief: (§1)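 Non-tumor-bearing female NMRI nude mice were given a single dose by one of two routes. The iv arm received 5 mg/kg as a bolus in 25% HP-B-CD. The po arm received 50 mg/kg in 0.5% Natrosol (pH 7-8, NaOH titrated). Both used 10 ml/kg. Plasma levels were measured by LC/MS/MS, n=3 per dose group. Parameters came from non-compartmental analysis, with AUC0-24h by linear trapezoidal interpolation.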

Series [2] can be described thus: Clearance in NMRI mouse at 5 mg/kg, iv. It is filed as ADME, organism-based. The note with it: in vivo. The essentials:
as §1

The subject of series [3] is SJSA-1. Briefly: Antitumor activity against human SJSA-1 cells xenografted in BomTac:NMRI-Foxn1^nu mouse assessed as induction of tumor regression at 25 mg/kg, po dosed daily for 13 days. The note with it: time 13.0 day. Format: functional, organism-based. The essentials:
(§2)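 NMRI nude mice bearing established subcutaneous SJSA-1 osteosarcoma tumors received oral treatment, with a vehicle control group. There were 8 animals per group. Median tumor volume and median body weight change (% of initial) were tracked.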

The target of series [4] is E3 ubiquitin-protein ligase Mdm2 (Mus musculus) (UniProt P23804). The series can be described thus: In-vivo inhibition of MDM2 in BomTac:NMRI-Foxn1^nu mouse xenografted with human SJSA-1 cells assessed as induction of CDKN1a protein accumulation at 100 mg/kg, po administered as single dose and measured after 6 to 24 hrs by immunohistochemical analysis. Format: functional, organism-based. The note with it: time 6-24 hrs. The method in brief:
(§3)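 SJSA-1 tumor-bearing NMRI nude mice received one oral dose of 100 mg/kg. Tumors were harvested at 6 h and 24 h. Sections were stained by immunohistochemistry for CDKN1a, TP53 and cleaved CASPASE3.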

Series [5] shares this target. Briefly: In-vivo inhibition of MDM2 in BomTac:NMRI-Foxn1^nu mouse xenografted with human SJSA-1 cells assessed as induction of cleaved caspse-3 protein accumulation at 100 mg/kg, po administered as single dose and measured after 6 to 24 hrs by mesoscale assay. Format: functional, organism-based. The note with it: time 6-24 hrs. The method in brief: (§4)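 In NMRI nude mice with established subcutaneous SJSA-1 tumors, a single oral 100 mg/kg dose was compared with vehicle. Tumors collected at 6 h and 24 h post-dose were analysed for protein biomarkers by Meso-Scale assay.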

Series [6] in a line: Volume of distribution at steady state in NMRI mouse at 5 mg/kg, iv. Format: ADME, organism-based. The note with it: in vivo, read-out: Vdss. The essentials: as §1
For series [7], the system named is SJSA-1. Briefly: Antiproliferative activity against human SJSA-1 cells expression wild type p53 incubated for 3 days by Alamar Blue dye based assay. Format: functional, cell-based. The note with it: SJSA-1, 72 h. (In general: Resazurin is reduced to fluorescent resorufin, in cell work by metabolically active cells.)
In series [8] the target is E3 ubiquitin-protein ligase Mdm2 (Mus musculus) (UniProt P23804). The series can be described thus: In-vivo inhibition of MDM2 in BomTac:NMRI-Foxn1^nu mouse xenografted with human SJSA-1 cells assessed as induction of CDKN1a mRNA expression at 100 mg/kg, po administered as single dose and measured after 6 to 24 hrs by q-RT-PCR analysis. It is filed as functional, organism-based. The conditions noted are these: time 6-24 hrs, TDE = time-dependent effect. The essentials:
(§5)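 Established subcutaneous SJSA-1 xenografts in NMRI nude mice were dosed once orally at 100 mg/kg, or with vehicle. Tumors were harvested 6 h and 24 h after dosing. TP53 target-gene mRNA was quantified by q-RT-PCR.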
In general terms: Xenograft models place foreign cells or tissue in a host animal.

The test system of series [9] is SJSA-1. The series can be described thus: Antitumor activity against human SJSA-1 cells xenografted in BomTac:NMRI-Foxn1^nu mouse assessed as induction of tumor regression at 100 mg/kg, po administered as single dose and measured up to 13 days. The conditions noted are these: time day <=13. Format: functional, organism-based. The essentials:
as §2

The target of series [10] is E3 ubiquitin-protein ligase Mdm2 (Mus musculus) (UniProt P23804). The series can be described thus: In-vivo inhibition of MDM2 in BomTac:NMRI-Foxn1^nu mouse xenografted with human SJSA-1 cells assessed as induction of TP53 protein accumulation at 100 mg/kg, po administered as single dose and measured after 6 to 24 hrs by mesoscale assay. It is filed as functional, organism-based. The conditions noted are these: time 6-24 hrs. The essentials: as §4
Chain of E3 ubiquitin-protein ligase Mdm2 (Mus musculus) (P23804 whole entry): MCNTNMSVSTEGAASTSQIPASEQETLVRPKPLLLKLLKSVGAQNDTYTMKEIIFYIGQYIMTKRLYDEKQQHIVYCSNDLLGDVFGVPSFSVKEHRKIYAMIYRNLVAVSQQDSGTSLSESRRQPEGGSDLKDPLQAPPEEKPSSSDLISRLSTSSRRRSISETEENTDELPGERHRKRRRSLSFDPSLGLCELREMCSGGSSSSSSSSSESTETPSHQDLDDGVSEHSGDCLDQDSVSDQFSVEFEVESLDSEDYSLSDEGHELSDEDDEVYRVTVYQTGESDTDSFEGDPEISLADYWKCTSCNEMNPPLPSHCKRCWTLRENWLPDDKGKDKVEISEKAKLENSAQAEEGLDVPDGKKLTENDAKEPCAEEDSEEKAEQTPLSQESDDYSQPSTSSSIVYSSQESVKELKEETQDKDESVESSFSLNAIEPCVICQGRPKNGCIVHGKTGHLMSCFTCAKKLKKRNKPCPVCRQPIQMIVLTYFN

Series [11] has the same target. The series can be described thus: In-vivo inhibition of MDM2 in BomTac:NMRI-Foxn1^nu mouse xenografted with human SJSA-1 cells assessed as induction of cleaved CASPASE3 protein accumulation at 100 mg/kg, po administered as single dose and measured after 6 to 24 hrs by immunohistochemical analysis. It is filed as functional, organism-based. The conditions noted are these: time 6-24 hrs. The method in brief:
as §3

Series [12] has the same target. The series can be described thus: In-vivo inhibition of MDM2 in BomTac:NMRI-Foxn1^nu mouse xenografted with human SJSA-1 cells assessed as induction of BBC3 mRNA expression at 100 mg/kg, po administered as single dose and measured after 6 to 24 hrs by q-RT-PCR analysis. Format: functional, organism-based. The note with it: time 6-24 hrs, TDE = time-dependent effect. The essentials: as §5

Series [13] relates to SK-OV-3. Briefly: Antiproliferative activity against human SK-OV-3 cells expression p53 mutant incubated for 3 days by Alamar Blue dye based assay. The conditions noted are these: SK-OV-3, 72 h. It is filed as functional, cell-based. The method in brief:
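p53-mutant SK-OV-3 cells were used in a growth/proliferation assay, with compounds tested up to 25 μM.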

Series [14] can be described thus: AUC (0 to 24 hrs) in NMRI mouse at 50 mg/kg, po. The conditions noted are these: in vivo. It is filed as ADME, organism-based. Details: time < 24 hr, route oral, dose 50 mg/kg. The method in brief: as §1
Series [15] concerns the target E3 ubiquitin-protein ligase Mdm2 (Mus musculus) (UniProt P23804). The series can be described thus: In-vivo inhibition of MDM2 in BomTac:NMRI-Foxn1^nu mouse xenografted with human SJSA-1 cells assessed as induction of MDM2 mRNA expression at 100 mg/kg, po administered as single dose and measured after 6 to 24 hrs by q-RT-PCR analysis. Format: functional, organism-based. The conditions noted are these: time 6-24 hrs, TDE = time-dependent effect. The essentials:
as §5

Series [16] has the same target. The series can be described thus: In-vivo inhibition of MDM2 in BomTac:NMRI-Foxn1^nu mouse xenografted with human SJSA-1 cells assessed as induction of MDM2 protein accumulation at 100 mg/kg, po administered as single dose and measured after 6 to 24 hrs by mesoscale assay. It is filed as functional, organism-based. The note with it: time 6-24 hrs. The essentials: as §4

Series [17] has the same target. The series can be described thus: In-vivo inhibition of MDM2 in BomTac:NMRI-Foxn1^nu mouse xenografted with human SJSA-1 cells assessed as induction of TP53 protein accumulation at 100 mg/kg, po administered as single dose and measured after 6 to 24 hrs by immunohistochemical analysis. It is filed as functional, organism-based. The conditions noted are these: time 6-24 hrs. The method in brief:
as §3

The source made the active and inactive calls. No cut-off for these calls is given here.

Take `O=C(O)c1ccc([C@H]2C[C@H]3[C@@H](N2)[C@H](c2cccc(Cl)c2F)[C@]2(C(=O)Nc4cc(Cl)ccc42)N3CC2CC2)cc1`: the peak concentration (Cmax) in series [1] is 21.3 µM. Moreover, in [2], the clearance turned out to be 7.1 mL/min/kg. Further, the result in [3] and in [9] was Active. The inhibition entry in series [4], in series [5], in series [10], in [11], in series [16] and in series [17] was “Active” throughout. The Vd in series [6] was found to be 2.1 L/kg. For the same compound, the concentration for half-maximal inhibition (IC50) in series [7] is 471 nM; in series [13] it was greater than 25000 nM. The inhibition result in series [8], in series [12] and in [15] was “Tde” throughout. In [14], this compound gave an AUC(0-t) at 24 h of 264 µM·h.

The Cmax is the highest concentration seen after dosing. Usually clearance stands for the rate of elimination divided by the concentration. Read a low clearance as a low capacity for elimination. As a reminder, the IC50 is the midpoint of a concentration-inhibition curve. Higher therefore signals weaker potency. The term AUC(0-t) denotes the area under the concentration-time curve up to a stated or last time point.
